Laboratory results: ChEMBL document CHEMBL3244415, “Synthesis and pharmacological properties of [5-isoleucine]-, [8-isoleucine]-, and [5,8-diisoleucine]bradykinin” (1979)
Activity calls are given as the source filed them. No cut-off for these calls is given here. Non-standard residues stand in square brackets, D forms with d. Residues, ends and D or L forms follow the SMILES beside them. Cha = N[C@@H](CC1CCCCC1)C(=O)O

Experiments:
Rattus norvegicus [1] = species: Rattus norvegicus; experiment: Intrinsic activity at bradykinin receptor in estrous rat uterus assessed as ratio of bradykinin dose to compound dose to give 50% maximum myotropic activity
Outline: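 Uteri from estrous virgin rats were bathed in modified deJalon's solution with 20 mg/L CaCl2, at 30 °C, gassed with 98% O2-2% CO2. Isotonic contractions were recorded under 1 g tension. Full dose-response curves were run for bradykinin and analogue. The potency ratio was taken at the dose giving 50% maximal contraction.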

Rattus norvegicus [2] = experiment: Vasodepressor activity in rat assessed as ratio of bradykinin dose to compound intravenous dose that produce 20 mmHg fall in mean blood pressure; format: functional
Cavia porcellus = species: Cavia porcellus; experiment: Intrinsic activity at bradykinin receptor in guinea pig ileum assessed as ratio of bradykinin dose to compound dose to give 50% maximum myotropic activity; format: tissue-based
Outline: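 Strips of terminal guinea pig ileum, 2–3 cm long, were held in Tyrode's solution at 36 °C and bubbled with 95% O2-5% CO2. Isotonic contractions were recorded under 1 g tension. Full dose-response curves were run for bradykinin and analogue. The potency ratio was taken at the dose giving 50% maximal contraction.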

Rattus norvegicus [3] = species: Rattus norvegicus; experiment: Vasodepressor activity in rat assessed as ratio of intraarterial dose of bradykinin to dose of compound that produce 20 mmHg fall in mean blood pressure; format: functional, Artery
Outline: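 Male rats were anesthetized with Dial-urethan. Mean arterial pressure was recorded from the femoral artery. Drugs were given in saline by intracarotid injection. The ratio compares bradykinin and analogue doses that each lower mean pressure by 20 mmHg.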

Rattus norvegicus [4] = species: Rattus norvegicus; experiment: Antagonist activity at bradykinin receptor in estrous rat uterus assessed as inhibition of bradykinin-induced myotropic activity at 1 x 10^-6 M preincubated for 2 mins followed by bradykinin addition; format: tissue-based
Outline: (§1)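 Uteri from estrous virgin rats were suspended in modified deJalon's solution containing 20 mg/L CaCl2, kept at 30 °C and gassed with 98% O2-2% CO2. Isotonic contractions were recorded under 1 g tension. Analogue was added to the bath 2 min before various doses of bradykinin. Potency was compared at the concentration giving 50% maximal contraction.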

Rattus norvegicus [5] = species: Rattus norvegicus; experiment: Antagonist activity at bradykinin receptor in estrous rat uterus assessed as inhibition of bradykinin-induced myotropic activity at 2.5 x 10^-6 M preincubated for 2 mins followed by bradykinin addition; format: tissue-based; outline: as §1
Rattus norvegicus [6] = species: Rattus norvegicus; experiment: Antagonist activity at bradykinin receptor in estrous rat uterus assessed as inhibition of bradykinin-induced myotropic activity at 1 x 10^-5 M preincubated for 2 mins followed by bradykinin addition; format: tissue-based; outline: as §1

| Compound | Ratio (Rattus norvegicus [1]) | Ratio (Rattus norvegicus [2]) | Ratio (Cavia porcellus) | Ratio (Rattus norvegicus [3]) | inhibition (Rattus norvegicus [4]) | inhibition (Rattus norvegicus [5]) | inhibition (Rattus norvegicus [6]) |
| --- | --- | --- | --- | --- | --- | --- | --- |
| N=C(N)NCCC[C@H](NC(=O)[C@H](CC1CCCCC1)NC(=O)[C@@H]1CCCN1C(=O)[C@H](CO)NC(=O)[C@H](CC1CCCCC1)NC(=O)CNC(=O)[C@@H]1CCCN1C(=O)[C@@H]1CCCN1C(=O)[C@@H](N)CCCNC(=N)N)C(=O)O (H-RPPG[Cha]SP[Cha]R-OH) | 0.33 | 1 | 1 |  |  |  |  |
| H-RPPGFSPIR-OH |  |  |  | 0.00056 | inactive |  |  |
| H-RPPGISPFR-OH | 0.00028 |  |  | 0.00018 |  | inactive |  |
| H-RPPGISPIR-OH | < 0.0002 |  |  | < 0.00018 |  |  | inactive |
